According to PMC4128068 (British Journal of Pharmacology, 2014):

Columns and labels:
[1] = target: T1, volume-sensitive outwardly rectifying Cl− conductance (VSORC) (Mus musculus, UniProt Q80WG5); format: cell-based; conditions: CFTR-expressing cells
T1 sequence (Q80WG5 1-810): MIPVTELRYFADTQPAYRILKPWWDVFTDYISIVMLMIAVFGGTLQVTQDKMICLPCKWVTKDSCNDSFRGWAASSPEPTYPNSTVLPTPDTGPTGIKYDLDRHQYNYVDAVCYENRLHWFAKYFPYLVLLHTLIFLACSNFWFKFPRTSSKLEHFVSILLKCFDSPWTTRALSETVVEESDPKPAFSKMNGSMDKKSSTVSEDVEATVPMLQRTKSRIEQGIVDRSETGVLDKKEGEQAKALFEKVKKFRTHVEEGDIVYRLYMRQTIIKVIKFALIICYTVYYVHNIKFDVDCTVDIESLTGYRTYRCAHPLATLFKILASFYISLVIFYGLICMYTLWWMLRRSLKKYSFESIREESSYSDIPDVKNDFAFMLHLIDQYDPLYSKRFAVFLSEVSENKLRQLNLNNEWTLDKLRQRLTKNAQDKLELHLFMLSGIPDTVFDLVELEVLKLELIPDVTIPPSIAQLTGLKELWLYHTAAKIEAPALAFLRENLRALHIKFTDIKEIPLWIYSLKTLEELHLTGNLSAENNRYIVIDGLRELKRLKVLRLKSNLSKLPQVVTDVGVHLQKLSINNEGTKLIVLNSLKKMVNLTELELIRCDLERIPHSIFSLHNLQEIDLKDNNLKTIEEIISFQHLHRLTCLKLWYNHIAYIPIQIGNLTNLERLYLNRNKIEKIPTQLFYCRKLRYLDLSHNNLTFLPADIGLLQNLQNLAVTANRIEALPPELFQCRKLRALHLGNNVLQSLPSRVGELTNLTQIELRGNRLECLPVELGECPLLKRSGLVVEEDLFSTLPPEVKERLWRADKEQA
Summary of the method: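 Ruptured whole-cell patch clamp on kidney cells. Pipette: 140 mM NMDGCl, 10 HEPES pH 7.4, 5 EGTA, 5 MgATP. VSORC was activated by switching from a mannitol-containing NMDGCl bath (320–330 mOsm) to a mannitol-free one (285–290 mOsm). Test compound (0.5–10 µM) was perfused after 3–4 min. Cells were held at −40 mV with 400 ms steps from −100 to +100 mV. Slopes (−100 to −60 and +60 to +100 mV) were normalised to the hypotonic maximum; 5–6 cells.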

[2] = target: CFTR-like Cl− conductance (Mus musculus, UniProt P26361); format: cell-based
Summary of the method: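 Ruptured whole-cell patch clamp on cultured kidney DCT cells. CFTR current activated with forskolin (1–10 µM); once fully developed (3–4 min), test compound was perfused at rising concentrations (0.5, 1, 5, 10 µM). Holding potential −40 mV; eleven 400-ms steps from −100 to +100 mV in +20 mV increments. Current read 350 ms after pulse onset; mean ±SEM of six to eight cells.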

[3] = test system: Ca2+-dependent Cl− conductance (CaCC); assay: whole-cell patch-clamp, ionomycin-activated CaCC in CFTR-expressing kidney cells; format: cell-based, mouse
Summary of the method: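 Ruptured whole-cell patch clamp on kidney cells, with the NMDGCl pipette solution (5 EGTA, 5 MgATP, pH 7.4). CaCC was activated with 2 µM ionomycin, and test compound (1, 5, 10 µM) was perfused once current peaked. Cells were held at −40 mV with 400 ms steps from −100 to +120 mV. Slopes (+60 to +120 mV) were normalised to the uninhibited maximum; 5–6 cells. IC50 came from Hill fits.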

[4] = test system: kidney PCT cells (CFTR-expressing); assay: LIVE/DEAD cell viability/cytotoxicity assay; format: cell-based, mouse; conditions: 24 h
Summary of the method: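 Confluent mouse kidney PCT monolayers in 1% serum were exposed to the test compound (0.5–50 µM) for 24 h. Live cells were stained with calcein-AM (green) and dead cells with […] (red). Green and red pixels were quantified on three micrographs per well. Values were normalised to 100% live cells in controls, as means ±SEM of 3–6 experiments.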

[5] = test system: kidney PCT cells (CFTR-expressing); assay: MTT assay on CFTR-expressing cells; format: cell-based, mouse; conditions: 24 h
PS120 cells = assay: MTT assay on non–CFTR-expressing cells; format: cell-based, hamster; conditions: 24 h
Summary of the method: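 PS120 cells in 1% serum were exposed to increasing test compound concentrations for 24 h. They were then incubated 1 h with 0.5 mg mL−1 MTT in phenol red-free DMEM:F12 with 5% serum at 37°C. Cells were lysed in 10% SDS/0.01 N HCl overnight and OD read at 562 nm. Values were normalised to vehicle, means (SEM) of eight experiments.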

[6] = test system: shark 'CFTR-like' protein; conditions: 25 µM; oocyte expression system; ref Stahl et al., 2012; cited from earlier work
human CFTR = conditions: 20 µM; oocyte expression system; ref Stahl et al., 2012; cited from earlier work

Chain of CFTR-like Cl− conductance (P26361 whole entry, the tested form may be a part): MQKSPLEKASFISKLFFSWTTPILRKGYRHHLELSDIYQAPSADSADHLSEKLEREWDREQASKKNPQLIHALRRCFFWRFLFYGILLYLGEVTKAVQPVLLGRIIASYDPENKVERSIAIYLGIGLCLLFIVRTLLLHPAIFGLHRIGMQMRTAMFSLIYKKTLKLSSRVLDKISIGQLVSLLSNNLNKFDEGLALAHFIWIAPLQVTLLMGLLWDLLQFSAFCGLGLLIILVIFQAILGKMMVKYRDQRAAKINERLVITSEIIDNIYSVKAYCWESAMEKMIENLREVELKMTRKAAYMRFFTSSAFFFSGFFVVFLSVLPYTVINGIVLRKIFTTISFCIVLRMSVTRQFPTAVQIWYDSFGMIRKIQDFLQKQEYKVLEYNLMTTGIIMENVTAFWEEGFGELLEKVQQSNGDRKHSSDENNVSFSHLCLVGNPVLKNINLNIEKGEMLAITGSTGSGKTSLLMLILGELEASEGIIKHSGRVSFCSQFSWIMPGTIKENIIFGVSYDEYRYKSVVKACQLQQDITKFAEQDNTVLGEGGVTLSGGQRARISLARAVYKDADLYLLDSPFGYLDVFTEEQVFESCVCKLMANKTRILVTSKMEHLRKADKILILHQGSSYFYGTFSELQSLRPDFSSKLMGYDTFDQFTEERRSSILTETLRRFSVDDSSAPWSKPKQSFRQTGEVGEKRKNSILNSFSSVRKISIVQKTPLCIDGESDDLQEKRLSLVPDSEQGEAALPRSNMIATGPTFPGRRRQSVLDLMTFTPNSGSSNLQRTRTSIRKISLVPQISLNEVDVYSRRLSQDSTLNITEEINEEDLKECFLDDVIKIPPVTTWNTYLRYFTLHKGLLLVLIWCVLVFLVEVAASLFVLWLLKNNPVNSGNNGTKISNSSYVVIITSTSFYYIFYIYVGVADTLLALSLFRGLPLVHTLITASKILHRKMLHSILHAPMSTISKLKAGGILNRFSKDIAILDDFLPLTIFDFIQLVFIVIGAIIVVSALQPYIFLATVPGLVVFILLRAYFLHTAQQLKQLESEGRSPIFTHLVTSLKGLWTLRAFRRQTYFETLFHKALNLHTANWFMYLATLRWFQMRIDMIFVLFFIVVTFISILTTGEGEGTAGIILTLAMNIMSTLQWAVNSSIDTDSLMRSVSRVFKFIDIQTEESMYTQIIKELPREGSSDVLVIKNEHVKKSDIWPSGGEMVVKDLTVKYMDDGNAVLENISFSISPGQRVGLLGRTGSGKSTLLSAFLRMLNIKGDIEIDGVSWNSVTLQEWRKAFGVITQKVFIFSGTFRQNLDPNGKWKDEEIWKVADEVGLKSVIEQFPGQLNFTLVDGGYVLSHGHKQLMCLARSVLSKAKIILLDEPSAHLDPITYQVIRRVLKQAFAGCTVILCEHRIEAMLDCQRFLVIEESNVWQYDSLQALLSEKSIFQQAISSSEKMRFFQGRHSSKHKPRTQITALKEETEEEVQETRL

| SMILES | inhibition of the remaining fraction of the VSORC current ([1]; 100 µM, after CFTRinh-172) | inhibition of the CFTR conductance ([2]; 5 µM) | concentration of maximal inhibition of the CFTR-like current ([2]; forskolin-activated, tested 0.5, 1, 5, 10 µM) [µM] | inhibition of VSORC ([1]; 10 µM, negative and positive potentials) [%] | IC50 ([1]; read-out: IC50 towards VSORC-mediated Cl− currents, either at negative or positive potentials) [µM] | effect on VSORC conductance ([1]; up to 1 µM) | inhibition of the CaCC ([3]; 5 µM) | effect on the CaCC ([3]; up to 10 µM, ionomycin 2 µM) | effect on cell viability (live/dead labelling) ([4]; 50 µM) | effect on cell viability (live/dead labelling) ([4]; 1 to 20 µM) | effect on cell viability (MTT) ([5]; 20 µM and even 10 µM) | effect on cell viability (MTT) ([5]; 50 µM) | concentration decreasing cell viability (MTT) (PS120 cells) [µM] | inhibition of shark 'CFTR-like' protein [6] [%] | inhibition of human CFTR (human CFTR) [%] |
| --- | --- | --- | --- | --- | --- | --- | --- | --- | --- | --- | --- | --- | --- | --- | --- |
| O=C(O)c1cc([N+](=O)[O-])ccc1NCCCc1ccccc1 [NPPB, 5-nitro-2-(3-phenylpropylamino)-benzoic acid] | completely inhibited | – | – | – | – | – | – | – | – | – | – | – | – | – | – |
| O=C(O)c1ccc(C=C2SC(=S)N(c3cccc(C(F)(F)F)c3)C2=O)cc1 [CFTRinh-172, 3-[(3-trifluoromethyl)phenyl]-5-[(4-carboxyphenyl)methylene]-2-thioxo-4-thiazolidinone] | – | full inhibition | 5 | ~50 | 12 | did not affect | no noticeable inhibition | did not affect | induced cell death | no significant effect on cell viability | marked effect | dramatic decrease of the cell viability | 5 | 10 | ~50 |
